{
  "source": "the RNAGym collection of RNA variant scans (doi:10.1126/science.aae0568)",
  "parents": {"B1": {"name": "tRNA (parent)", "chain": "GUUCCGUUGGCGUAAUGGUAACGCGUCUCCCUCCUAAGGAGAAGACUGCGGGUUCGAGUCCCGUACGGAACG"}},
  "note": "Variants at the floor of the assay were thinned out.",
  "data": [
    {"variants_of": "B1", "experiment": "yeast fitness relative to wild type (ratio to wild type); higher = fitter; tRNA-Arg(CCU), competitive growth, 37 C, YPD", "how_it_was_run": "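A pool of Saccharomyces cerevisiae strains, each with a tRNA-Arg(CCU) gene variant at the native genomic locus, was competed in YPD at 37°C for 24 hours across six parallel replicates. The variants had been chemically synthesised at a 3% per-site mutation rate over 69 sites, and gene amplicons before and after competition were read by 100-nucleotide paired-end sequencing. Darwinian fitness relative to wild type rested on changes in genotype frequencies. Genotypes required ≥ 100 starting reads, and estimates < 0.5 were set to 0.5.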", "values": [
      {"variant": "GUUCCGUUGGCGUAAUGGUAACCCGUCUCCCUCCUAAGGUGAAGACUGCGGGUUUGAGUCCCGUACGGAACG", "note": "[G23C A40U C55U]", "yeast fitness": "≤ 0.5"},
      {"variant": "GUUCCGUUGGCGUAAUGGUAACCCGUCUCCCUCCUAAGGAGAUGACUGCGGGUUCGAGUCUCGUACGAAACG", "note": "[G23C A43U C61U G68A]", "yeast fitness": 0.52},
      {"variant": "GUUCCGUUGGCGUAAUGGUAACACGUCUCCCUCCUAAGGAGAAGACAGCGGGUUCGACUCCCGUACGGAACG", "note": "[G23A U47A G58C]", "yeast fitness": 0.596},
      {"variant": "GUUCCGUUGGCGUAAUGGUAACCCGUCUCCCUCCUAUGGAGAAGACCGCGGGUCCGAGUCCCGUAUGGAACG", "note": "[G23C A37U U47C U54C C66U]", "yeast fitness": "≤ 0.5"},
      {"variant": "GUUCCGUUGGCGUAAUGGUAACCCGUCUCCCUCCUAAGGAGAAGACUGCGGGUUCGAGUCCCGUCCGGAACG", "note": "[G23C A65C]", "yeast fitness": 0.619},
      {"variant": "GUUCCGUUGGCGUAAUGGUAACCCGUCUCCCUCCUAAGGAGAAGACUGCGGGUUCGAGUCCCGUGCGGAACG", "note": "[G23C A65G]", "yeast fitness": 0.587},
      {"variant": "GUUCCGUUGGCGUAAUGGUAACCCGUCUCCCUCCUAAGGAGCAGACAGGGGGUUCGAGUCCCGUACGGUUCG", "note": "[G23C A42C U47A C49G A69U A70U]", "yeast fitness": "≤ 0.5"},
      {"variant": "GUUCCGUUGGCGUAAUGGUAACCCGUCUCCCUCCUACGGAGAAGACUGCGGCUUCGAGUCCCGUAGGGCACG", "note": "[G23C A37C G52C C66G A69C]", "yeast fitness": 0.612},
      {"variant": "GUUCCGUUGGCGUAAUGGUAACCCGUCUCCCUCCUAAGGAGAGGACUGCGGGUUCGACUCCCGGACGGAACG", "note": "[G23C A43G G58C U64G]", "yeast fitness": 0.57},
      {"variant": "GUUCCGUUGGCGUAAUGGUAACCCGUCUCCCUCCUAUGGAAAAGACUGCGGGUUCGAGUCCCAUACGGAACG", "note": "[G23C A37U G41A G63A]", "yeast fitness": 0.558},
      {"variant": "GUUCCGUUGGCGUAAUGGUAACCCGUCUCCCUCCUAAGGAGGAGACUGCGGGUUCGAGUCCCGUACAGAACG", "note": "[G23C A42G G67A]", "yeast fitness": "≤ 0.5"},
      {"variant": "GUUCCGUUGGCGUAAUGGUAACCCGUCUCCCUCCUAAGGAGCAGACAGGGGGUUCGAGUCCCGUACGGAACG", "note": "[G23C A42C U47A C49G]", "yeast fitness": "≤ 0.5"},
      {"variant": "GUUCCGUUGGCGUAAUGGUAACCAGUCUCGCUCCUACGGAGAAGUCUGCGGGUUCGAGUCCCGUACGCAACG", "note": "[G23C C24A C30G A37C A45U G68C]", "yeast fitness": "≤ 0.5"},
      {"variant": "GUUCCGUUGGCGUAAUGGUAACCCGUCUCCCUCCUAAGGAGAAGACUGCGGGUUCGGGUCCCGUACGAAACG", "note": "[G23C A57G G68A]", "yeast fitness": 0.859},
      {"variant": "GUUCCGUUGGCGUAAUGGUAACACGUCUCCCUCCUAAGGAGAAGACCGCGGGUUCGAGUCCCGUACGGAACG", "note": "[G23A U47C]", "yeast fitness": 0.781},
      {"variant": "GUUCCGUUGGCGUAAUGGUAACACGUCUCCCUCCUAAGGAGAAGACUGCGGGUCCGAGUCCCGUACGGAACG", "note": "[G23A U54C]", "yeast fitness": 0.533},
      {"variant": "GUUCCGUUGGCGUAAUGGUAACACGUCUCCCUCCUAAGGAGAAGACUGCGGGUACGAGUCCCGUACGGAACG", "note": "[G23A U54A]", "yeast fitness": 0.605},
      {"variant": "GUUCCGUUGGCGUAAUGGUAACCCGUCUCCCUCCUAUGGAGAAGACCGCGGGUUCGAGUGCCGUAUGGAACG", "note": "[G23C A37U U47C C60G C66U]", "yeast fitness": "≤ 0.5"},
      {"variant": "GUUCCGUUGGCGUAAUGGUAACCAGUCUCCCUCCUAAGGAGAAGACUGCGGGUUCGGGUCCCGUACGAAACG", "note": "[G23C C24A A57G G68A]", "yeast fitness": "≤ 0.5"},
      {"variant": "GUUCCGUUGGCGUAAUGGUAACCCGUCUCCCUCCUAAGGAGAAGUCUGCGCGUUCGAGUCCCGUACGGAACG", "note": "[G23C A45U G51C]", "yeast fitness": "≤ 0.5"},
      {"variant": "GUUCCGUUGGCGUAAUGGUAACCCGUCUCCCUCCUAAGGAGAAGACUGCGGGUUCGGGUCCCCUUCGGAACG", "note": "[G23C A57G G63C A65U]", "yeast fitness": "≤ 0.5"},
      {"variant": "GUUCCGUUGGCGUAAUGGUAACCCGUCUCCCUCCUAAGGAGAAGACUGCGGGUUCGAGUCCCGUACGGACCG", "note": "[G23C A70C]", "yeast fitness": 0.73},
      {"variant": "GUUCCGUUGGCGUAAUGGUAACCCGUCUCCCUCCUAAGGAGAAGACUGCGGGUUCGAGUCCCGUGCGGUACG", "note": "[G23C A65G A69U]", "yeast fitness": 0.524},
      {"variant": "GUUCCGUUGGCGUAAUGGUAACCCGUCUCCCUCCUAAGGAGAUGACUGCGGGUUCAAGUCCCGUACGGAACG", "note": "[G23C A43U G56A]", "yeast fitness": 0.628},
      {"variant": "GUUCCGUUGGCGUAAUGGUAACCCGUCUCCCUCCUAAGGAGCAGACUGCGGGUUCGAGUCCCGUACGGAACG", "note": "[G23C A42C]", "yeast fitness": 0.721},
      {"variant": "GUUCCGUUGGCGUAAUGGUAACCCGUCUCCCUCCUACGGAGAAGAGUGCGGGUUCGAGUCCCGUAUGGAACG", "note": "[G23C A37C C46G C66U]", "yeast fitness": "≤ 0.5"},
      {"variant": "GUUCCGUUGGCGUAAUGGUAACCCGUCUCCCUCCUAAGGGGAAGACUGCGGGUUCGAGUCCCGUACGGAACG", "note": "[G23C A40G]", "yeast fitness": 0.639},
      {"variant": "GUUCCGUUGGCGUAAUGGUAACCCGUCUCCCUCCUAAGGAGAAGACUGCGGGUUCGGGUCCCGUACGGAACG", "note": "[G23C A57G]", "yeast fitness": 0.677},
      {"variant": "GUUCCGUUGGCGUAAUGGUAACACGUCUCCCUCCUAAGGAGAAGACUGCGGGUUCGAGUCCCGGACGGAACG", "note": "[G23A U64G]", "yeast fitness": 0.717},
      {"variant": "GUUCCGUUGGCGUAAUGGUAACACGUCUCCCUCCUAAGGAGAAGACUGCGGGUUCGAGCCCCGUACGAAACG", "note": "[G23A U59C G68A]", "yeast fitness": "≤ 0.5"},
      {"variant": "GUUCCGUUGGCGUAAUGGUAACCCGUCUCCCUCCUAAGGAGAAGCCUGCGGGUUCGAGUCCCGUAGGGAACG", "note": "[G23C A45C C66G]", "yeast fitness": "≤ 0.5"},
      {"variant": "GUUCCGUUGGCGUAAUGGUAACCCGUCUCCCUCCUAAGGAGUGGACUGCGGGUUCGAGUCCCGUACGGAACG", "note": "[G23C A42U A43G]", "yeast fitness": "≤ 0.5"},
      {"variant": "GUUCCGUUGGCGUAAUGGUAACCCGUCUCCCUCCUAAGGAGUAGACUGGGGGUUCGAGUCCCGUUCGGAACG", "note": "[G23C A42U C49G A65U]", "yeast fitness": "≤ 0.5"},
      {"variant": "GUUCCGUUGGCGUAAUGGUAACCCGUCUCCCUCCUAAGGAGAAGGCUGCGGGUUCGAGUCCCGUACGGAACG", "note": "[G23C A45G]", "yeast fitness": 0.773},
      {"variant": "GUUCCGUUGGCGUAAUGGUAACCCGUCUCCCUCCUAAGGAGAAGCCUGCGGGUUCGAGUCCCGUACGGAACG", "note": "[G23C A45C]", "yeast fitness": 0.554},
      {"variant": "GUUCCGUUGGCGUAAUGGUAACCCGUCUCCCUCCUAAGGAGAAGACUGCGGGUUCGAGUCCCGUACGGCACG", "note": "[G23C A69C]", "yeast fitness": 0.612},
      {"variant": "GUUCCGUUGGCGUAAUGGUAACCCGUCUCCCUCCUAAGGAGAAGACUGCGGGUUCGAGUCCCGUACGGUACG", "note": "[G23C A69U]", "yeast fitness": 0.737},
      {"variant": "GUUCCGUUGGCGUAAUGGUAACCCGUCUCCCUCCUAGGGAGAACCCUGCAGGUUGGAGUCCCGUAAGGAACG", "note": "[G23C A37G G44C A45C G50A C55G C66A]", "yeast fitness": "≤ 0.5"}
    ]}
  ]
}
